Assay outcomes as filed in PubChem.
This is a sample that favours compounds with a hit; in the whole collection about 1.5% have one here.
APJ antag = APJ receptor antagonism. P35414. CHO-K1 APJ beta-arrestin complementation, luminescence. inhibition, % at 20 µM. hit rate 0.32% among 330,000. AID 2521;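 active = inhibition above about 40% at 20 µM, limit read from the data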;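 also: cells challenged with 10 nM apelin-13 agonist together with compound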
CXCR6 inh = inhibitors of human CXCR6 receptor. O00574. CHO-K1 PathHunter CXCR6 beta-arrestin, luminescence. inhibition, % at 20 µM. hit rate 0.36% among 360,000. AID 602244; in the data active = inhibition above about 34%, passing the limit was not always enough;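 also: antagonist mode with CXCL16 agonist at 10 nM final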
Target sequence (O00574 whole entry, looked up): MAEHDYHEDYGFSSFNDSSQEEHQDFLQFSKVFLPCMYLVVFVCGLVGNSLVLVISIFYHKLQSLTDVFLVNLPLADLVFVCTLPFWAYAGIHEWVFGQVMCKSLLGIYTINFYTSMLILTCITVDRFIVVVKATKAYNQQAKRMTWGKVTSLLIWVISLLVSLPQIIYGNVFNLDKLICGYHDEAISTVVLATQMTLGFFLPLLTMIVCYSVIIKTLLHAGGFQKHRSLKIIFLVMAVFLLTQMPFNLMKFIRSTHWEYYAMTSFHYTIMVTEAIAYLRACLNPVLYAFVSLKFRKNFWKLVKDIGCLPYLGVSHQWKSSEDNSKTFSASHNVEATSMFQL
APJ ag = agonists of human APJ apelin receptor. P35414. AID 2520. hit rate 0.11% among 330,000. activation, % at 20 µM. CHO-K1 APJ PathHunter beta-arrestin, luminescence; 0% DMSO wells, 100% apelin;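 active = activation more than six SD over the plate average, tested at 20 µM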
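Assay system: CHO-K1 cells stably expressing ProLink-tagged human APJ and arrestin–beta-gal acceptor. Compound dosing: 20 µM single point, 1% DMSO. Times: 16-18 h seeding, 90 min dark compound exposure, 60 min detection. Detection: beta-gal luminescence. Evaluation: APJ–arrestin association signal. Controls: negative DMSO alone, positive Apelin-13 at 10 nM.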
CCR6 antag = blocks CCL20-driven beta-arrestin recruitment at human CCR6; P51684; CHO-K1 CCR6 PathHunter beta-arrestin, luminescence, CCL20-stimulated; inhibition, % at 20 µM; hit rate 0.49% among 340,000;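 active = compounds whose inhibition of the agonist-driven luminescence signal at 20 µM reaches about 50%, limit read from the data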;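 also: cells stimulated with CCL20 at 14 nM final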
EBI2 block = blocks human EBI2 receptor beta-arrestin signaling; inhibition, % at 5 µM; hit rate 0.81% among 360,000; EBI2 beta-arrestin recruitment, luminescence, 7a,25-OHC stimulated; P32249; AID 651636; in the data active = inhibition above about 38%;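 also: enzyme fragment complementation signal reports receptor beta-arrestin coupling in cells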
Target sequence (P32249 whole entry, looked up, the tested form may be a part): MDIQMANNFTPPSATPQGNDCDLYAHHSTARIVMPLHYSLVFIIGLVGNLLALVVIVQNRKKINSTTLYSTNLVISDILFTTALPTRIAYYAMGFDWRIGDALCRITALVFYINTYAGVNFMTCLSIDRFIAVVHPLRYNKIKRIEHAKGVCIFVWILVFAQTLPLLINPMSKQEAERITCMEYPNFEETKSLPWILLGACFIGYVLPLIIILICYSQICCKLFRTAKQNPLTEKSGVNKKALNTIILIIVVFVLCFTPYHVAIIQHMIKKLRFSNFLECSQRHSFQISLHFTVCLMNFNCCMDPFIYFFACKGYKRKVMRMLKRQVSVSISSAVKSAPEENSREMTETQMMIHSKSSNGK
EBI2 antag conf = confirmation of human EBI2 receptor antagonists; shares compounds with EBI2 block; EBI2 beta-arrestin luminescence, 7a,25-OHC antagonism; inhibition, % at 5 µM; hit rate 29% among 2,400; AID 651997;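 active = inhibition of at least 50%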
EBI2 ag = EBI2 agonism counter-screen; EBI2-expressing cells, agonist mode, luminescence, 60 min; 0% vehicle, 100% 7α,25-dihydroxycholesterol control; AID 652000; shares compounds with EBI2 block; activation, % at 5 µM; 2,400 tested, under 10 active;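 active = activation of at least 50%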
bGal cs = inhibits E. coli beta-galactosidase, counter-screen for EBI2 antagonists; hit rate 1% among 2,400; AID 652176; purified beta-galactosidase, luminescent Galacton Star, 15 min; inhibition, % at 5 µM; shares compounds with EBI2 block;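 active = replicate-average signal at least 3 plate SD below neutral wells, shown as high inhibition, flagging enzyme-inhibiting false positives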;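 also: higher means stronger loss of beta-gal luminescence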
Numbers stand for hits; – = inactive; · = no result shown.

SMILES | APJ antag | CXCR6 inh | APJ ag | CCR6 antag | EBI2 block | EBI2 antag conf | EBI2 ag | bGal cs
CC(C)C[C@@H](CN1CCCC1CN1C(=S)NC[C@@H]1Cc1ccccc1)N1C[C@H](Cc2ccccc2)N(CCc2ccccc2)C1=S (stereo partly specified) | · | – | · | · | – | · | · | ·
O=C1OC(c2ccccc2)Cc2cc(C(=O)N3CCN(c4ccc(F)cc4)CC3)ccc21 (stereo unspecified) | – | – | – | – | 90 | 58 | – | –
O=C(c1ccc(Cl)cc1)N1CCC(O)(CSc2ccccc2)CC1 | – | – | – | – | 67.8 | 71.0 | – | –
CCN1CCN(c2ccc(S(=O)(=O)N3CCOCC3)cc2NC(=O)/C=C/c2ccc(C)cc2)CC1 | – | – | – | – | 94 | 91 | – | –
CSc1ccc(Cn2c(C)c(C(=O)NCc3cccs3)sc2=O)cc1 | · | – | · | · | – | · | · | ·
O=C(Cn1nc(C(=O)O)c2ccccc2c1=O)c1c[nH]c2ccccc12 | – | – | – | – | 77.0 | 68.9 | – | –
CSC1=C(C#N)C(c2ccccc2Cl)C(C(C)=O)=C(C)N1 (stereo unspecified) | – | – | – | – | 65.3 | – | – | –
COc1ccc(OCC(=O)N2CCN(C(=O)c3cccc(F)c3)CC2)cc1 | – | – | – | – | 81.1 | 61.2 | – | –
COc1ccc(N(CC(=O)NCCSc2ccccc2)S(C)(=O)=O)cc1 | – | – | – | – | 62.7 | – | – | –
COc1ccc(/C=C2\SC(=S)N(Cc3cccnc3)C2=O)cc1C | – | – | – | – | – | · | · | ·
Cc1ccc(NC(=O)C2(C)CCN2Cc2cccc3c2OCO3)cc1O (stereo unspecified) | · | – | · | · | – | · | · | ·
Cc1ccc(/C=C/C(=O)N2CCN(S(=O)(=O)c3c(C)c(C)cc(C)c3C)CC2)o1 | – | – | – | – | 49.7 | – | – | –
O=C(/C=C/c1ccc(Cl)cc1)NCc1cccs1 | – | – | – | – | 53.0 | 53.0 | – | –
COc1ccc(N2CCN(C(CNC(=O)C(=O)NCCc3c[nH]c4ccccc34)c3ccco3)CC2)cc1 (stereo unspecified) | – | – | – | – | 49.1 | – | – | –
COc1ccc(CNS(=O)(=O)c2ccc(-c3ccc(=O)[nH]n3)s2)cc1OC | – | – | – | – | – | · | · | ·
COc1ccc(NC(=O)C(c2cc3ccccc3o2)n2c(=O)c(-c3cc4ccccc4[nH]3)nc3ccccc32)cc1 (stereo unspecified) | · | · | · | · | – | · | · | ·
COc1c(OC)c(O)c2c(=O)cc(-c3c(O)cccc3O)oc2c1OC | – | – | – | – | – | · | · | ·
c1ccc(COc2cccc(-c3cc4nc(NCCc5ccncc5)ccn4n3)c2)cc1 | · | – | · | · | 46.6 | – | – | –
CCc1ccc(CCC(=O)N2CCN(S(=O)(=O)c3ccc(Br)cc3)CC2)cc1 | · | – | · | · | 88.3 | 52.3 | – | –
O=C(NC(=S)Nc1ccccc1Br)c1ccc2c(c1)OCO2 | – | – | – | – | – | · | · | ·
CCCN(CC1CC1)c1cc2c(c3c1ccn3C)C1CCC2O1 (stereo unspecified) | · | – | · | · | – | · | · | ·
CC(C)N(C(=O)COC(=O)c1ccccc1C(=O)c1ccc(Cl)c([N+](=O)[O-])c1)C(C)C | – | – | – | – | 46 | – | – | –
O=C(Nc1cccc(S(=O)(=O)N2CCCCC2)c1)C1CCN(C(=O)c2ccc(Cl)cc2)CC1 | – | – | – | – | – | · | · | ·
CCn1c(=O)cc(C(=O)OC)sc1=Nc1ccc(F)c(F)c1 | – | – | – | – | 51.2 | 53.3 | – | –
CN(c1ccccc1)S(=O)(=O)c1cccc(NC(=O)c2ccc(Cl)c([N+](=O)[O-])c2)c1 | – | – | – | – | 46.4 | 65.4 | – | –
SMILES | APJ antag | CXCR6 inh | APJ ag | CCR6 antag | EBI2 block | EBI2 antag conf | EBI2 ag | bGal cs
Cc1cc(S(=O)(=O)N2CCOCC2)ccc1OCC(=O)Nc1ccc(F)c(Cl)c1 | – | – | – | – | – | · | · | ·
CC(=O)N1N=C(c2ccc(Br)cc2)CC1c1ccc(Br)cc1 (stereo unspecified) | · | – | · | · | – | · | · | ·
O=C(/C=C/c1ccc(F)cc1)c1ccc(N2CCOCC2)cc1 | – | – | – | – | 66 | 51 | – | –
COc1ccc(OCC(=O)N(C)Cc2ccccc2)cc1 | – | – | – | – | 63.0 | 56.2 | – | –
Cc1nc2c(OCc3ccc(Cl)cc3Cl)cccn2c1N(C)Cc1cccs1 | · | – | · | · | 42.0 | – | – | –
COc1ccc(CCNC(=S)Nc2ccc(C(C)C)cc2)cc1 | – | – | – | – | – | · | · | ·
CCOC(=O)C1=CCN(S(=O)(=O)c2ccccc2C)C1c1ccc(C)cc1 (stereo unspecified) | · | – | · | · | – | · | · | ·
COc1cccc(Oc2cnc(N)nc2-c2ccc(OC)cc2O)c1 | – | – | – | – | 52.5 | – | – | –
COc1ccccc1Cc1c(-c2ccc(OC)c(OC)c2)nc2c(Cl)cc(C(F)(F)F)cn12 | · | – | · | · | – | · | · | ·
O=C(NCc1ccc(Cl)cc1)C1CCC(CNS(=O)(=O)c2ccccc2)CC1 (stereo unspecified) | – | – | – | – | 59 | – | – | –
Cc1cc2nc(C3CCCCC3)c(Cc3cccc(F)c3)n2c(C)c1Br | · | – | · | · | – | · | · | ·
COc1ccc(N2CCN(C(=O)c3cc(=O)c4cc(C)ccc4o3)CC2)cc1 | – | – | – | – | 92.1 | 81.7 | – | –
COc1ccc(/C=N/NC(=O)CN(C)S(=O)(=O)c2ccc(NC(C)=O)cc2)cc1 | – | – | – | – | – | · | · | ·
COc1ccc2nc3n(c(=O)c2c1)-c1cc2ccccc2cc1C(=O)NC3Cc1ccccc1 (stereo unspecified) | · | – | · | · | 41.0 | – | – | –
COc1cccc(/C=N/Nc2ccc([N+](=O)[O-])cc2)c1O | – | – | – | – | – | · | · | ·
Cn1cccc1Cc1nnc(SCC(=O)Nc2ccc(F)cc2)n1CCc1ccccc1 | – | – | – | – | 50.5 | – | – | –
N#Cc1ccc(OCC(O)CN2CCN(CC(O)COc3ccc(C#N)cc3)CC2)cc1 (stereo unspecified) | – | – | – | – | – | · | · | ·
NS(=O)(=O)c1ccc(Oc2ccc(S(N)(=O)=O)cc2)cc1 | – | – | – | – | – | · | · | ·
CCOc1ccc(NC(=S)N(CCOC)C2CCN(C(C)C)CC2)cc1 | – | – | – | – | 53.8 | – | – | –
Cc1ccc(OCCCC(=O)N2CCN(S(=O)(=O)c3cccc(F)c3)CC2)cc1 | – | – | – | – | 53 | – | – | –
CC(C)c1ccc(NC(=S)Nc2ccc(OC(F)(F)F)cc2)cc1 | – | – | – | – | 55 | 51 | – | –
Cc1ccc(C2CCN(C(=O)Nc3ccccc3)C2)cc1 (stereo unspecified) | – | – | – | – | 60.3 | – | – | –
NC(=O)C1CCN(CC(O)COc2ccc(-c3ccccc3)cc2)CC1 (stereo unspecified) | – | – | – | – | – | · | · | ·
O=C(c1cc2cc(Br)ccc2o1)N1CCCCC1 | – | – | – | – | 57.5 | – | – | –
